Screens: PubChem, several laboratories
Exocytosis inh: LAMP-1 surface exposure blockers, TALL-104 cells – cell-based, flow cytometry, MLPCN library, primary screen. 360,000 compounds, 0.66% hits. TALL-104 LAMP-1 surface exposure; cells stimulated with thapsigargin and PMA. inhibition, % at 10 µM;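 active means inhibition above about 55%, limit read from the data; inconclusive means no clear call, values can overlap the other calls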
Myeloid diff 2: induction of myeloid progenitor differentiation, primary screen, cell-based, flow cytometry, MLPCN library. calls only at 10 µM. ER-HoxA9 myeloid progenitors, lysozyme-GFP differentiation. 360,000 compounds, 1% hits. AID 624256, 2012;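 active means normalized GFP-positive differentiation at or above the plate's own cutoff, the solvent-only control mean plus 3 SD; inconclusive means no clear call, values can overlap the other calls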;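 further: cells exposed to compound for four days before flow analysis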
HNF4A DNA FP: change in binding of human HNF4A to DNA, primary screen, biochemical, fluorescence polarization, FITC-DNA | 1 h | activity change, % at 10 µM | AID 1224865, 2016 | Hepatocyte nuclear factor 4-alpha (Homo sapiens), P41235 | 360,000 compounds, 0.3% hits; in the data active means activity change above about 30%, passing the limit was not always enough
Target sequence (P41235 whole entry, looked up): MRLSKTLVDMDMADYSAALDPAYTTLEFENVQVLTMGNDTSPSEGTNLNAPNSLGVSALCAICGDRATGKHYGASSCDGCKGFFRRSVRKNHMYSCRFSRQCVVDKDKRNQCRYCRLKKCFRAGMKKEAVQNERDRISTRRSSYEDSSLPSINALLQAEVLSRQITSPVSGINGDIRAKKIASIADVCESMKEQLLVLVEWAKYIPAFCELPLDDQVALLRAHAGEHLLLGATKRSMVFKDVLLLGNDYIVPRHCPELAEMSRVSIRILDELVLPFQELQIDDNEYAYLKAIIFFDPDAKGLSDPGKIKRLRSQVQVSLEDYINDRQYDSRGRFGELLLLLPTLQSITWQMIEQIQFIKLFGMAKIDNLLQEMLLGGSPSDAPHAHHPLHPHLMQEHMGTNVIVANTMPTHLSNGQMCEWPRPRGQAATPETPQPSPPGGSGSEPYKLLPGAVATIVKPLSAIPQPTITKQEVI
CSN inh: inhibitors of CSN-mediated cullin deneddylation, primary screen, biochemical, fluorescence polarization, uHTS. COP9 signalosome complex subunit 5 (Homo sapiens), Q92905. Purified CSN, SCF-Nedd8-OG deneddylation. inhibition, % at 12.5 µM. 360,000 compounds, 0.38% hits. AID 651999, 2013;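 active means pattern-corrected inhibition above about 35%, with an unprinted fluorescence ratio check between 0.5 and 1.5, limit read from the data, passing the limit was not always enough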;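 further: 0% = enzyme with substrate and 100% = substrate without enzyme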
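Assay system: HEK293T-derived human Csn5 enzyme; quantity: 0.24 nM enzyme; medium: Tris/NaCl/DTT buffer, pH 7.5; also added: substrate SCFSkp2-Nedd8OG, 10 nM; doses: 12.5 µM compound; schedule: 90 min reaction at room temperature; signal: FP; read-out: % inhibition of substrate cleavage by Csn5; benchmarks: substrate-only high control, full reaction low control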
CSN5 deneddyl: Csn5 deneddylation inhibitors, confirmation, biochemical, fluorescence polarization, single concentration, SCF-Nedd8OG substrate; inhibition, % at 16.6 µM; shares compounds with CSN inh; AID 720654, 2013; 540 compounds, 62% hits; Csn5 deneddylation of SCF-Nedd8OG, 90 min; in the data active means inhibition above about 50%;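 further: 0% = DMSO with enzyme and 100% = no enzyme wells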
MMP-2 counter: MMP-2 protease inhibition counter-screen, confirmation, counter-screen for CSN deneddylation inhibitor project, biochemical, fluorescence, single concentration; shares compounds with CSN inh; recombinant MMP-2, FRET substrate fluorescence, 60 min; inhibition, % at 16.6 µM; 540 compounds, 33% hits; AID 720655, 2013;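 active means corrected plate-normalized z-score of 5 or more, or -5 or less, or inhibition of 15% or more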;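 further: plate controls were DMSO wells with enzyme for no effect and buffer wells lacking MMP-2 for full effect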
Thrombin cntr: blocks bovine thrombin in a CSN deneddylation counter-screen; bovine thrombin cleavage of Ub4-pepOG, fluorescence polarization; shares compounds with CSN inh; 540 compounds, 49% hits; AID 720656; inhibition, % at 16.6 µM;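 active means inhibition at or above a set limit, with a fluorescence interference ratio between 0.5 and a set maximum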
Starred values were filed as active, the others as inactive; i = inactive; ? = inconclusive; / = no result shown; + = active, no number; ! = not active in a repeat. An excerpt weighted towards active compounds, which were near 2.2% of everything screened.

SMILES	Exocytosis inh	Myeloid diff 2	HNF4A DNA FP	CSN inh	CSN5 deneddyl	MMP-2 counter	Thrombin cntr
N#Cc1c(SCC(=O)Nc2nc3ccccc3s2)sc2c(O)cc(=O)[nH]c12	2.0	i	-24.0	40.0*	77.3*	11.4	11.3
COc1ccccc1C(=O)COC(=O)Cn1[nH]c(=O)c2ccccc2c1=O	-1.2	i	0.3	-0.9	/	/	/
O=C(O)c1cc(-c2ccco2)nc2ccc(Br)cc12	2.0	i	-38.9	41.8*!	80.8*	7.3	-5.6
O=C(COC(=O)c1ccc2c(c1)OCO2)Nc1ccccc1Cl	10.8	i	3.3	-6.8	/	/	/
COc1cc(NC(=O)CCc2nnc3ccc(N4CCCC4)nn23)cc(OC)c1OC	-0.9	i	1.3	5.9	/	/	/
CCC1C/C(=C\c2cc(OC)c(OC)cc2OC)C(=O)/C(=C/c2cc(OC)c(OC)cc2OC)C1 (centres undefined)	26.2	i	71.0*	35.3*	64.0*	-10.3	47.7*
Cc1cc(/C=C2\SC(=S)NC2=O)c(C)n1-c1ccc(O)cc1	3.3	i	99.0*	59.7*	50.1*	28.5*	50.4*
CC(=O)c1ccc(S(=O)(=O)N(C)CC(=O)Nc2ccc(C)cc2)cc1	-0.8	i	6.8	1.9	/	/	/
CCOc1ccc(OCC(=O)OC(C)C(=O)NC2CCCC2)cc1 (centres undefined)	17.3	i	-1.7	1.0	/	/	/
CCN(CC)c1ccc(/C=C2\SC(N)=NC2=O)cc1	-7.4	+	126.0	68.3*	131.2*	-33.1*	77.7*
CCOC(=O)c1sc2nc3c(SCC(=O)O)cc(C(=O)c4ccccc4O)cn3c(=O)c2c1C	-1.9	i	-64.3	47.3*	109.1*	22.1*	-27.5
Cc1ccc(S(=O)(=O)N2C[C@H]3[C@H]4C(=O)N(Cc5ccccc5)C(=O)[C@H]4CC(=O)[C@H]3[C@@H]2c2cccc3ccccc23)cc1	1.4	i	-2.0	-3.6	/	/	/
Cc1[nH]n(-c2ccccc2)c(=O)c1C=Nc1ccc2[nH]c(=O)[nH]c2c1	-1.3	i	1.9	13.4	/	/	/
O=[N+]([O-])c1ccc(N/N=C/c2c[nH]c3ccccc23)c(S(=O)(=O)Nc2ccc(Cl)cc2)c1	35.7	+	64.8*	38.5*	81.7*	6.8	12.1
Cc1cc(NC(=O)c2cncc(Br)c2)ccc1NC(=O)c1cc2ccccc2o1	4.4	i	22.2	59.8*	9.7	15.8*	-10.9
CCOC(=O)C1=C(C)N=c2sc(=Cc3cc(Cl)c(OCC(=O)O)c(Cl)c3)c(=O)n2C1c1cccc(OC)c1 (centres undefined)	-0.3	+	97.2*	64.1*	16.6	1.9	49.2*
CCCS(=O)(=O)NC(=O)C1(C)CCN(C(=O)c2ccc(C(F)(F)F)cc2)C1 (centres undefined)	7.1	i	-0.9	-6.1	/	/	/
Cc1cc(/C=C2\SC(=S)NC2=O)c(C)n1C	0.0	+	44.2*	76.1*	53.4*	23.8*	39.4*
O=C(CN1C(=O)/C(=C/c2ccco2)SC1=S)Nc1ccc(C(=O)O)c(O)c1	1.0	i	-14.4	61.3*	54.3*	17.9*	30.1*
O=C1/C(=C/c2ccco2)Oc2c1ccc(O)c2CN1CCCCC1	3.9	i	-24.6	42.1*	/	-23.4	-60.0
Cc1cc(C)n(CCc2nc(-c3cc4ccccc4o3)cs2)n1	0.2	i	-1.4	7.6	/	/	/
Cc1cccc(C)c1NC(=O)COC(=O)CN1C(=O)C2CCCCC2C1=O (centres undefined)	2.2	i	-1.1	1.6	/	/	/
Cc1cccc(/C=C/c2onc(C)c2S(=O)(=O)N2CCC(C(=O)NC(C)(C)C)CC2)c1	5.2	i	4.5	16.8	/	/	/
COc1ccc(-c2nnc(N3CCCCC3)c3ccccc23)cc1	-0.5	i	-1.4	-0.3	/	/	/
C=CCn1c(SCC(=O)N(C(C)CC)C2CCS(=O)(=O)C2)nc2ccccc2c1=O (centres undefined)	1.0	i	-2.6	4.6	/	/	/
SMILES	Exocytosis inh	Myeloid diff 2	HNF4A DNA FP	CSN inh	CSN5 deneddyl	MMP-2 counter	Thrombin cntr
Cc1c(CCOC(=O)C23CC4CC(CC(C)(C4)C2)C3)sc[n+]1CC(=O)c1ccccc1	25.7	i	-0.5	-3.6	/	/	/
COc1ccccc1CNC(=O)CCNS(=O)(=O)c1cc(Br)cnc1N	-0.7	i	1.4	4.9	/	/	/
O=C(OCc1ccc(O)cc1)c1c(-c2ccsc2)oc2ccc(N3CCOCC3)cc12	-3.4	i	1.6	-1.4	/	/	/
Cc1cc(C)n2nc(SCC(=O)N3CCN(c4ccccc4)CC3)nc2n1	1.0	i	-0.8	-3.2	/	/	/
COCCNC(=O)CN1C(=O)NC2(CCCc3cc(OC)ccc32)C1=O (centres undefined)	1.0	i	-2.2	0.8	/	/	/
Cc1onc(-c2ccccc2Cl)c1C(=O)N1C=CC(C(F)(F)F)=NCC1	0.9	i	-1.5	-3.8	/	/	/
O=C1NC(=S)S/C1=C\c1cc(Cl)cc(Cl)c1O	-1.6	i	28.2	45.0*	54.3*	-3.4	56.3*
CCNc1ccc(Br)cc(C(=O)/C=C/c2ccc3c(c2)OCO3)c1=O	9.2	i	-11.3	47.4*	70.8*	-2.6	24.1*
O=C(O)CCCCCN1C(=O)/C(=C\c2ccc(-c3ccc(Cl)cc3)o2)SC1=S	87.3*	+	100.5	61.2*	74.0*	16.4*	24.7*
Cn1c(C(=O)O)c(C=O)c2ccccc21	-1.2	i	-6.8	9.3	/	/	/
Cc1c2cc[n+](CCN3CCCCC3)cc2c(C)c2c1[nH]c1ccc(O)cc12	5.3	?	49.1	100.1*	-30.8	93.1*	40.1*
CCN1CCN(Cc2ccc(NC(=O)c3cc(NC(=O)c4cncc(-c5ccc(C#N)cc5)c4)cc(OC)c3)cc2C(F)(F)F)CC1	-6.1	i	44.8*!	138.0*!	-73.7	16.6*	5.4
NC(N)=N/N=C/c1ccc(OCc2ccccc2)cc1	5.3	i	4.2	4.4	/	/	/
O=C(N/N=C/c1ccncc1)c1cccc(S(=O)(=O)Nc2ccc(Cl)cc2)c1	0.6	+	-26.2	72.3*	/	34.8*	-6.2
Cc1cc(-c2nc3c4c5c(sc4[nH]c(=O)n3n2)CCC5)c(C)o1	1.7	i	-1.7	36.0*	91.9*	3.9	-20.0
CCOc1cc(C2Nc3cccc4cccc(c34)N2)ccc1O	13.1	i	6.6	-1.1	/	/	/
O=C(OCCOc1ccccc1)c1cc(S(=O)(=O)N2CCOCC2)c(Cl)cc1Cl	-3.0	i	-0.8	4.0	/	/	/
Cc1noc(NS(=O)(=O)c2ccc(NC(=O)c3ccccc3NS(=O)(=O)c3ccc(F)c(F)c3)cc2)c1C	1.3	i	-1.7	3.3	/	/	/
